The source made the active and inactive calls. No cut-off for these calls is given here.
Experiments:
Homo sapiens = organism: Homo sapiens; test: Inhibition of human PKA using LRRASLG (Kemptide) as substrate at 100 uM after 40 mins in presence of [gamma-33P-ATP] by scintillation counting analysis
Method in brief: (§1)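 Radiometric [γ-33P]ATP assay (specific activity approx. 500 cpm/pmol) run by an outsourced service. Compound was added first from a 50x stock in DMSO, giving 2% DMSO final. Positive controls contained DMSO only; blanks used a reference inhibitor to set 0% activity. Reactions were started with MgATP mix, run 40 min at room temperature, and stopped with 3% phosphoric acid. They were spotted on P30 filtermat, washed in 75 mM phosphoric acid and methanol, and scintillation counted.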

[1] = target: Protein kinase C theta type (Homo sapiens) (UniProt Q04759); test: Inhibition of human PKCtheta using histone H1 as substrate at 100 uM after 40 mins in presence of [gamma-33P-ATP] by scintillation counting analysis; method in brief: as §1
[2] = target: Mitogen-activated protein kinase 14 (Homo sapiens) (UniProt Q16539); test: Inhibition of human SAPK2a using myelin basic protein as substrate at 100 uM after 40 mins in presence of [gamma-33P-ATP] by scintillation counting analysis; method in brief: as §1
[3] = target: Protein kinase C alpha type (Homo sapiens) (UniProt P17252); test: Inhibition of human PKCalpha at 100 uM after 40 mins in presence of [gamma-33P-ATP] by scintillation counting analysis; method in brief: as §1
[4] = target: Epidermal growth factor receptor (Homo sapiens) (UniProt P00533); test: Inhibition of human EGFR using poly[Glu:Tyr] (4:1) as substrate at 100 uM after 40 mins in presence of [gamma-33P-ATP] by scintillation counting analysis; method in brief: as §1
[5] = target: T1, Tyrosine-protein kinase JAK3 (Homo sapiens) (UniProt P52333); test: Inhibition of human JAK3 using GGEEEEYFELVKKKK as substrate at 100 uM after 40 mins in presence of [gamma-33P-ATP] by scintillation counting analysis; method in brief: as §1
T1 sequence (whole entry): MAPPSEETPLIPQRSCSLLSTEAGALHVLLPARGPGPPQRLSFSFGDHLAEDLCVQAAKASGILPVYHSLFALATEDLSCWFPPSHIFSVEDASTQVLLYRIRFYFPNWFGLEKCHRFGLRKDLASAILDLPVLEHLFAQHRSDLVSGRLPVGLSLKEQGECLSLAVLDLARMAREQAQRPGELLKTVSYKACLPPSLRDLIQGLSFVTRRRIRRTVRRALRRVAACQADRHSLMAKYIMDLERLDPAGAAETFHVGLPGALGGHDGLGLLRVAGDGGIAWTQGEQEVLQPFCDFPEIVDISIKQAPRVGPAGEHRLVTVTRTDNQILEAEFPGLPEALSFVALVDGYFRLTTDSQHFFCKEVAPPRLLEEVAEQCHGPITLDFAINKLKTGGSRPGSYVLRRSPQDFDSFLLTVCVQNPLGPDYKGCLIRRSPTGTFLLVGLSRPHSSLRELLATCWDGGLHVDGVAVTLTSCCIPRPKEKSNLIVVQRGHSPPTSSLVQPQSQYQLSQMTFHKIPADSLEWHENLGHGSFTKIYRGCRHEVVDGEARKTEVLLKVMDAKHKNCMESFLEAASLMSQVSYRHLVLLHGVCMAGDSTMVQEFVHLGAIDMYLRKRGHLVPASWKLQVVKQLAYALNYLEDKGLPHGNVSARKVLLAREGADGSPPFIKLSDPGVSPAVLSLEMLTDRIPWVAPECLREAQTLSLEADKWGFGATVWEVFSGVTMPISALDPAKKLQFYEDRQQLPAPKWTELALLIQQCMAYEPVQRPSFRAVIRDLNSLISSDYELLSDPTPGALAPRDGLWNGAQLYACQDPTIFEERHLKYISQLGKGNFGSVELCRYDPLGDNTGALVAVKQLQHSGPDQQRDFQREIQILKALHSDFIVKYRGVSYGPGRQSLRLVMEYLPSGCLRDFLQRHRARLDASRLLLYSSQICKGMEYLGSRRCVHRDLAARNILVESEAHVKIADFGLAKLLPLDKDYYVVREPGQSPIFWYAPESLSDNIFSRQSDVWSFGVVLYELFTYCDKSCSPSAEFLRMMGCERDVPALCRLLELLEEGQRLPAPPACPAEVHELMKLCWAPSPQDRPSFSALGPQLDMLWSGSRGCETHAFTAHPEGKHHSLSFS

[6] = target: T2, Protein kinase C zeta type (Homo sapiens) (UniProt Q05513); test: Inhibition of human PKCzeta using ERMRPRKRQGSVRRRV as substrate at 100 uM after 40 mins in presence of [gamma-33P-ATP] by scintillation counting analysis; method in brief: as §1
T2 sequence (whole entry): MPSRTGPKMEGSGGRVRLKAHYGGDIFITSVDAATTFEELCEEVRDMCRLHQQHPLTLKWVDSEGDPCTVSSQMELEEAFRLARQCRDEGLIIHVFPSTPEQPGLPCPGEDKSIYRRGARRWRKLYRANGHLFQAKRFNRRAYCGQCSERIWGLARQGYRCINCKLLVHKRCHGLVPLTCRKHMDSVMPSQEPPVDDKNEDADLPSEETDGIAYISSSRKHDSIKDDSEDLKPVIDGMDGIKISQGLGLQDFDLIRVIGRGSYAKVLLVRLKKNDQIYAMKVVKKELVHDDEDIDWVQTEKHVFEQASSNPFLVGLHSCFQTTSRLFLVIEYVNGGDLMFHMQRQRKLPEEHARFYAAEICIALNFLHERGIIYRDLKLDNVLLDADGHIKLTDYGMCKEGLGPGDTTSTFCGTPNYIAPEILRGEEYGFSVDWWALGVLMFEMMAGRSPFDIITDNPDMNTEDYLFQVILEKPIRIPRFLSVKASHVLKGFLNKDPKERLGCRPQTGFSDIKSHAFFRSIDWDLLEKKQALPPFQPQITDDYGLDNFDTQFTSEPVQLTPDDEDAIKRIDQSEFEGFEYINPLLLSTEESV

[7] = target: Dual specificity mitogen-activated protein kinase kinase 1 (Homo sapiens) (UniProt Q02750); test: Inhibition of human MEK1 at 100 uM after 40 mins in presence of [gamma-33P-ATP] by scintillation counting analysis; method in brief: as §1
HEK293 = test: Cytotoxicity in HEK293T cells expressing pGL4.32[luc2p/NF-kBRE/Hygro] by MTT assay; assay type: cell-based; settings: human
Method in brief: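 HEK293T cells were co-transfected with pGL4.32 and pGL4.74, re-seeded in 96-well plates, and treated with or without compound for 30 min. They were then stimulated with 10 ng/ml TNFα for 6-8 h, as in the reporter assay. MTT (20 µl of 5 mg/ml in PBS) was added for 4 h at 37 °C. Formazan was dissolved in DMSO and read at 490 nm. Values are mean±SD of at least triplicate measurements.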

Protein kinase C theta type (Homo sapiens), sequence (Q04759 whole entry, looked up): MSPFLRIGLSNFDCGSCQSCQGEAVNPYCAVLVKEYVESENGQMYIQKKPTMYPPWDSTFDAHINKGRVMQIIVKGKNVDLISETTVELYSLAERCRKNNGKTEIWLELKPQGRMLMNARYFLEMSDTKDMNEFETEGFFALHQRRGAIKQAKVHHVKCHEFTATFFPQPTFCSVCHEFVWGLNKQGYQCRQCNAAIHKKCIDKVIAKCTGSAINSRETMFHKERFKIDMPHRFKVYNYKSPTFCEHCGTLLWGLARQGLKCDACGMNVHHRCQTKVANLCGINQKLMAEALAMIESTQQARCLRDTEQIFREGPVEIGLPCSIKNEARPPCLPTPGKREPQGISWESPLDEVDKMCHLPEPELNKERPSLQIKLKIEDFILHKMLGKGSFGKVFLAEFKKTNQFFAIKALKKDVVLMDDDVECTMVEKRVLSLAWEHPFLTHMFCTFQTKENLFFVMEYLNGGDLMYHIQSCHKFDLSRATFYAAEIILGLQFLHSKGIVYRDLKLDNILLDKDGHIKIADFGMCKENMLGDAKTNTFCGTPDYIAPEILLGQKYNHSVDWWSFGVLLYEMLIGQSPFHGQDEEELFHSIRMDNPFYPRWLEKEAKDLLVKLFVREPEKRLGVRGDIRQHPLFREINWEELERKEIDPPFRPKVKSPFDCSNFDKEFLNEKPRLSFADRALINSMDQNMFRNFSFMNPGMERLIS
Epidermal growth factor receptor (Homo sapiens), sequence (P00533 whole entry): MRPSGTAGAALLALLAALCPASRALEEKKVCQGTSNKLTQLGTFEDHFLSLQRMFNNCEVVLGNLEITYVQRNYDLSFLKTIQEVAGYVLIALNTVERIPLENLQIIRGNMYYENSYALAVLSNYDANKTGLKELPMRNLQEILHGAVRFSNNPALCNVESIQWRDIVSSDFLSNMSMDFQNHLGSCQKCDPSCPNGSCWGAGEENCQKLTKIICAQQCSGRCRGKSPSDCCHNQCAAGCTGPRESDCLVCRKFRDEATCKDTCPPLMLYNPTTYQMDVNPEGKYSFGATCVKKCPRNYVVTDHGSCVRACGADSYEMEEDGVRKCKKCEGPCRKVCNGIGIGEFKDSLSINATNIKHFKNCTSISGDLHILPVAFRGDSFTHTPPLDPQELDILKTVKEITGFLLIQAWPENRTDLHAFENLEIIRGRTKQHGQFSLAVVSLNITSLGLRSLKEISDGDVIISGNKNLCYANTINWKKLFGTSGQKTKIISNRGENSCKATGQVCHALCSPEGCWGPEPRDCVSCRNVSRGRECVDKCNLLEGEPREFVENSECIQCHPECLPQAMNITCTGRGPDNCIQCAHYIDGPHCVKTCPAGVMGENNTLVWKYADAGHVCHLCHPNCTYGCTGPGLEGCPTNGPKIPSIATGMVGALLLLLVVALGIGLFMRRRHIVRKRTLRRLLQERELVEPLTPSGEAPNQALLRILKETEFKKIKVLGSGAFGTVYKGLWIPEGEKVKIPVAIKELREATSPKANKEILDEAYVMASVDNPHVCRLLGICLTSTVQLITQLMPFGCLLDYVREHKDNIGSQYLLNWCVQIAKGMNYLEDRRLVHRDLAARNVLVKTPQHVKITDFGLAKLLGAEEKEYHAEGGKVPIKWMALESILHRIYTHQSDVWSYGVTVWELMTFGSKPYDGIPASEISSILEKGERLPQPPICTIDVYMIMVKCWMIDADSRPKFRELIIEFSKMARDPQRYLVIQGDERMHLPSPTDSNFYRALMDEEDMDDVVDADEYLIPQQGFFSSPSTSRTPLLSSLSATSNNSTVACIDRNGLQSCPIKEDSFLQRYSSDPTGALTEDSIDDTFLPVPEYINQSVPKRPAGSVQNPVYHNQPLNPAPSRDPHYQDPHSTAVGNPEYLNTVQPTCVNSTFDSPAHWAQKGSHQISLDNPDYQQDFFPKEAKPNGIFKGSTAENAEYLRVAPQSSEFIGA
Dual specificity mitogen-activated protein kinase kinase 1 (Homo sapiens), sequence (Q02750 whole entry): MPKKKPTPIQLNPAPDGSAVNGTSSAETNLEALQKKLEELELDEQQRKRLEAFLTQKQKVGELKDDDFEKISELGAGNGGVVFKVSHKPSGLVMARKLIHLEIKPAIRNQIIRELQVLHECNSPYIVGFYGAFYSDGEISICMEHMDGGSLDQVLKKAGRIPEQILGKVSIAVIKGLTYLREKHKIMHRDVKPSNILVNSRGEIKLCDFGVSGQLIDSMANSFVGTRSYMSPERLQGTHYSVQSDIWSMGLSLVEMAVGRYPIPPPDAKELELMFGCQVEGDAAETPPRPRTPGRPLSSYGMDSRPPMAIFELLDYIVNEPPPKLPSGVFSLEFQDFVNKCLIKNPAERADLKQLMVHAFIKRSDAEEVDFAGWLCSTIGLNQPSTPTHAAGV
Mitogen-activated protein kinase 14 (Homo sapiens), sequence (Q16539 whole entry): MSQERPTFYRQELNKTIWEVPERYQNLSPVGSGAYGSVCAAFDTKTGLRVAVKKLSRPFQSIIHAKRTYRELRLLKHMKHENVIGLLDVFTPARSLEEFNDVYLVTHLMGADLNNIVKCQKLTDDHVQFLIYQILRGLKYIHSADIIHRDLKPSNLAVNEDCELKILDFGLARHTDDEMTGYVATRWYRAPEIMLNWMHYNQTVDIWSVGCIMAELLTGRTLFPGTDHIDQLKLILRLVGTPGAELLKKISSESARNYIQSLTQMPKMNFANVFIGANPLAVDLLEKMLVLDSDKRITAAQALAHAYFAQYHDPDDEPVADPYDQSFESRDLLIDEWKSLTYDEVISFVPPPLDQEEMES

Compound: CCOc1c(S(=O)(=O)NC2CC(C)(C)NC(C)(C)C2)ccc(Cl)c1Cl
- inhibition (Homo sapiens): inactive
- inhibition [1]: inactive
- inhibition [2]: inactive
- inhibition [3]: inactive
- inhibition [4]: inactive
- inhibition [5]: inactive
- inhibition [6]: inactive
- inhibition [7]: inactive
- Activity (HEK293): Non-Toxic

From ChEMBL document CHEMBL4257486, “A novel allosteric inhibitor that prevents IKKβ activation” (Medchemcomm, 2018)
